Data reported in ChEMBL document CHEMBL3352407, “Griseorhodins D-F, neuroactive intermediates and end products of post-PKS tailoring modification in Griseorhodin biosynthesis” (J Nat Prod, 2014).
Calls of active or inactive are those of the source.

Columns and labels:
DRG neuron = experiment: Increase in Ca2+ uptake in mouse DRG neurons at 20 ug/ml by Fura-2 dye-based fluorescence microscopy; format: functional
In short: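 Mouse DRG cells plated in medium with additives and loaded with the Ca2+ dye Fura-2 AM. Compound applied directly at 20 μg/mL. Read-out is the fraction of cells showing a rise in Ca2+ concentration.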

[1] = molecular target: Muscarinic acetylcholine receptor M1 (Homo sapiens) (UniProt P11229); experiment: Binding affinity to human M1 receptor expressed in CHO cells at 10 uM after 90 mins by microbeta counting analysis; format: cell-based
Chain of Muscarinic acetylcholine receptor M1 (Homo sapiens) (P11229 whole entry): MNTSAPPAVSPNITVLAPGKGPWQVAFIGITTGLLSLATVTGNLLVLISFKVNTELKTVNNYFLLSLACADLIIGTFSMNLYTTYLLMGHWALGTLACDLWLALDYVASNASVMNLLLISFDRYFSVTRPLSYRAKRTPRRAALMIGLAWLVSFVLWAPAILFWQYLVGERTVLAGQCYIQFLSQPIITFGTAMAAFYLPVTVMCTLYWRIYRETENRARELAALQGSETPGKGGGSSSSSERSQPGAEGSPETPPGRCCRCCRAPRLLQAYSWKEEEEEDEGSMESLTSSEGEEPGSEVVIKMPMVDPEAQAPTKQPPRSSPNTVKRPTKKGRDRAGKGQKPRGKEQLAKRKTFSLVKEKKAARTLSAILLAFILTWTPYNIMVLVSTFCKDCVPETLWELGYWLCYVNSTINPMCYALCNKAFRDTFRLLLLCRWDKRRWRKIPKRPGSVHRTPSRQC
In short: (§1)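 Primary radioligand displacement screen, run by PDSP/NIMH. Receptor panel includes muscarinic M1–M5. Activity threshold 10 μM. Targets with significant binding went on to secondary Ki assays.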

[2] = molecular target: Muscarinic acetylcholine receptor M2 (Homo sapiens) (UniProt P08172); experiment: Binding affinity to human M2 receptor expressed in CHO cells at 10 uM after 90 mins by microbeta counting analysis; format: cell-based; in short: as §1
[3] = molecular target: Muscarinic acetylcholine receptor M3 (Homo sapiens) (UniProt P20309); experiment: Binding affinity to human M3 receptor expressed in CHO Flp-In cells at 10 uM after 90 mins by microbeta counting analysis; format: cell-based; in short: as §1
[4] = molecular target: Muscarinic acetylcholine receptor M4 (Homo sapiens) (UniProt P08173); experiment: Binding affinity to human M4 receptor expressed in CHO cells at 10 uM after 90 mins by microbeta counting analysis; format: cell-based; in short: as §1
[5] = molecular target: Muscarinic acetylcholine receptor M5 (Homo sapiens) (UniProt P08912); experiment: Binding affinity to human M5 receptor expressed in CHO cells at 10 uM after 90 mins by microbeta counting analysis; format: cell-based; in short: as §1
Chain of Muscarinic acetylcholine receptor M5 (Homo sapiens) (P08912 whole entry): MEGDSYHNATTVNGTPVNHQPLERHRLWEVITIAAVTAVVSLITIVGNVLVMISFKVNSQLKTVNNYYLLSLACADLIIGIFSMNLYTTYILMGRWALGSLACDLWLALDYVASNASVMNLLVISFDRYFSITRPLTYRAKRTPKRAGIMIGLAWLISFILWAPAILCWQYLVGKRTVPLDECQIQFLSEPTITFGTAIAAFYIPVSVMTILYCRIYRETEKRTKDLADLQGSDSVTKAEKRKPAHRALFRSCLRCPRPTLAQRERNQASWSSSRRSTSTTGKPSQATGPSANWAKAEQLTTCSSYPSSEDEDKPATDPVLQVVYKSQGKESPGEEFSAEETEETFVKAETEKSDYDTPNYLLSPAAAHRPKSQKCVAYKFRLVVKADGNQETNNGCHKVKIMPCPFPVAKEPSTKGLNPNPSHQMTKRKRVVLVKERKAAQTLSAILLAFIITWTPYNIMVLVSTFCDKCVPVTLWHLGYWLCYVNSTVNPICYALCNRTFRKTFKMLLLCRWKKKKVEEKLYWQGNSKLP

[6] = molecular target: 5-hydroxytryptamine receptor 1A (Homo sapiens) (UniProt P08908); experiment: Displacement of [3H]Way100635 from human serotonin 5-HT1A receptor expressed in CHO cells at 10 uM after 90 mins by microbeta counting analysis; format: cell-based; in short: as §1
Chain of 5-hydroxytryptamine receptor 1A (Homo sapiens) (P08908 whole entry): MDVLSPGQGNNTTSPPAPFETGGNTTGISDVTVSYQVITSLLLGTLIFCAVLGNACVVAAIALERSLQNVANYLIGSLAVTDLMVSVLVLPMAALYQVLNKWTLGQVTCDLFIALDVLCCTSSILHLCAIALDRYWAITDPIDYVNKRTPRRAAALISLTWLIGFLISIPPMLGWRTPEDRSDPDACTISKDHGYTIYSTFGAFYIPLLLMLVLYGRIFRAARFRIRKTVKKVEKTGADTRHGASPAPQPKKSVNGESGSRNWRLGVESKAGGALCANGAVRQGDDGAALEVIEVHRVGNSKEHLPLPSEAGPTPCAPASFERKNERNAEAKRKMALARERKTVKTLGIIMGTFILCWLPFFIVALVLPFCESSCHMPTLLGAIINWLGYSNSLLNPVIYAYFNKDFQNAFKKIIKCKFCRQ

[7] = molecular target: 5-hydroxytryptamine receptor 1B (Homo sapiens) (UniProt P28222); experiment: Displacement of [3H]5-CT from human serotonin 5-HT1B receptor expressed in HEK cells at 10 uM after 90 mins by microbeta counting analysis; format: cell-based; settings: HEK293; in short: as §1
[8] = molecular target: 5-hydroxytryptamine receptor 1D (Homo sapiens) (UniProt P28221); experiment: Displacement of [3H]5-CT from human serotonin 5-HT1D receptor expressed in HEKT cells at 10 uM after 90 mins by microbeta counting analysis; format: cell-based; in short: as §1
Chain of 5-hydroxytryptamine receptor 1D (Homo sapiens) (P28221 whole entry): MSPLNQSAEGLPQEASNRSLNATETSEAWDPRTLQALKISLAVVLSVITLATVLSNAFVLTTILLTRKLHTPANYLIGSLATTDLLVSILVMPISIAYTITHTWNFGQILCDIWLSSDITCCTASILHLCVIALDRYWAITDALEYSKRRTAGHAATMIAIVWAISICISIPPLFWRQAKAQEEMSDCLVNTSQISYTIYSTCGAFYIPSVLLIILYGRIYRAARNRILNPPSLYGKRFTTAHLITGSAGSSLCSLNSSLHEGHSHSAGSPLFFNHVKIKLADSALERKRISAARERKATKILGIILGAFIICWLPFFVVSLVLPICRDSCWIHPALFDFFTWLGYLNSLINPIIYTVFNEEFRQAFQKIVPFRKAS

[9] = molecular target: 5-hydroxytryptamine receptor 1E (Homo sapiens) (UniProt P28566); experiment: Displacement of [3H]5-HT from human serotonin 5-HT1E receptor expressed in HEK cells at 10 uM after 90 mins by microbeta counting analysis; format: cell-based; settings: HEK293; in short: as §1
Chain of 5-hydroxytryptamine receptor 1E (Homo sapiens) (P28566 whole entry): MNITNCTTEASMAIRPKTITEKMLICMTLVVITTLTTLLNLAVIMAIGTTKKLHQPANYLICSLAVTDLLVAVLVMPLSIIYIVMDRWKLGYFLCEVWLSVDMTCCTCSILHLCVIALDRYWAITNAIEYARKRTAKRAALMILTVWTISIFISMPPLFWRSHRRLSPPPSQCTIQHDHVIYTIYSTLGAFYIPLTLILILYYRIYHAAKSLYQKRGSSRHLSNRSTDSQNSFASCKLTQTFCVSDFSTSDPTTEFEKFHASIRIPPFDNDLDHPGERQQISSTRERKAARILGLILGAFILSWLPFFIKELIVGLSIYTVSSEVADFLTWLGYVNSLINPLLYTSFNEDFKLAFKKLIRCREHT

[10] = molecular target: 5-hydroxytryptamine receptor 2A (Homo sapiens) (UniProt P28223); experiment: Displacement of [3H]ketanserin from human serotonin 5-HT2A receptor expressed in HEKT cells at 10 uM after 90 mins by microbeta counting analysis; format: cell-based; in short: as §1
Chain of 5-hydroxytryptamine receptor 2A (Homo sapiens) (P28223 whole entry): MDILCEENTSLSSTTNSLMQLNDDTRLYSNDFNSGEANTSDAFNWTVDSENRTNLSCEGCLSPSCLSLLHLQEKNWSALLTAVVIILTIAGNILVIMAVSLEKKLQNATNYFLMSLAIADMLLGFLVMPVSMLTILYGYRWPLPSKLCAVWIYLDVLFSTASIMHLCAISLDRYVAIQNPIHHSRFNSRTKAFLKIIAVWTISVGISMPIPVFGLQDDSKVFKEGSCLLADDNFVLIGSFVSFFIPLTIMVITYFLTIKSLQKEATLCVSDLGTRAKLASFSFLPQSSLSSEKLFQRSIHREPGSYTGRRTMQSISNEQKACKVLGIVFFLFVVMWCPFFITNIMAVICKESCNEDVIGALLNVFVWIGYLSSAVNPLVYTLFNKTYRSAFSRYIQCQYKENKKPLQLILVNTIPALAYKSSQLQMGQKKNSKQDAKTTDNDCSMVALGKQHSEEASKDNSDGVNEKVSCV

[11] = molecular target: 5-hydroxytryptamine receptor 2B (Homo sapiens) (UniProt P41595); experiment: Displacement of [3H]LSD from human serotonin 5-HT2B receptor expressed in HEK cells at 10 uM after 90 mins by microbeta counting analysis; format: cell-based; settings: HEK293; in short: as §1
Chain of 5-hydroxytryptamine receptor 2B (Homo sapiens) (P41595 whole entry): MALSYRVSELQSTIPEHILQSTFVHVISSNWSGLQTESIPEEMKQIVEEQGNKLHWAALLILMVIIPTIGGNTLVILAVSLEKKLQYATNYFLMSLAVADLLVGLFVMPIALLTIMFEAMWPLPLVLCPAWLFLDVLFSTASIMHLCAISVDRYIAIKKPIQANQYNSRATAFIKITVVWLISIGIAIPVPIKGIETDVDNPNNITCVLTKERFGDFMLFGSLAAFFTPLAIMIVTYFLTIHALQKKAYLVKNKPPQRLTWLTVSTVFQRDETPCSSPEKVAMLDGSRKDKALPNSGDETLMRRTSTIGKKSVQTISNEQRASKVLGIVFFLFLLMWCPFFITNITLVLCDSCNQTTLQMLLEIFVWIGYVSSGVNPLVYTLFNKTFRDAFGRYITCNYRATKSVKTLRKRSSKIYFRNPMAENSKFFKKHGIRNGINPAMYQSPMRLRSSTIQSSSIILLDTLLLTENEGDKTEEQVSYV

[12] = molecular target: 5-hydroxytryptamine receptor 2C (Homo sapiens) (UniProt P28335); experiment: Displacement of [3H]Mesulergine from human serotonin 5-HT2C receptor expressed in Flp-IN HEK cells at 10 uM after 90 mins by microbeta counting analysis; format: cell-based; settings: HEK293; in short: as §1
[13] = molecular target: 5-hydroxytryptamine receptor 3A (Homo sapiens) (UniProt P46098); experiment: Displacement of [3H]GR65630 from human serotonin 5-HT3 receptor expressed in HEKT cells at 10 uM after 90 mins by microbeta counting analysis; format: cell-based; in short: as §1
[14] = molecular target: 5-hydroxytryptamine receptor 4 (Homo sapiens) (UniProt Q13639); experiment: Displacement of [3H]GR113808 from human serotonin 5-HT4 receptor at 10 uM after 90 mins by microbeta counting analysis; in short: as §1
Chain of 5-hydroxytryptamine receptor 4 (Homo sapiens) (Q13639 whole entry): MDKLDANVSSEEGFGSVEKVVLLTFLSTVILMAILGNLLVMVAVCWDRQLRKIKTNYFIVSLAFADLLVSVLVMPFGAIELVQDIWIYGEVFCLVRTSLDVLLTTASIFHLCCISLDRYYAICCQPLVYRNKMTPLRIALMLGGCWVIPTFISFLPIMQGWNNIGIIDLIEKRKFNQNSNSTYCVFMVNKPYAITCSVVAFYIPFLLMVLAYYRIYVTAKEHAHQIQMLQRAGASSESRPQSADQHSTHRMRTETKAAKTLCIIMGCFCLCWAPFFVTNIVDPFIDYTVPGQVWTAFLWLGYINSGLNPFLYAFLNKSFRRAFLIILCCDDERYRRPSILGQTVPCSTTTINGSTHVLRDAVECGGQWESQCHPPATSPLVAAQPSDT

[15] = molecular target: 5-hydroxytryptamine receptor 5A (Homo sapiens) (UniProt P47898); experiment: Displacement of [3H]LSD from human serotonin 5-HT5A receptor expressed in Flp-In CHO cells at 10 uM after 90 mins by microbeta counting analysis; format: cell-based; in short: as §1
[16] = molecular target: 5-hydroxytryptamine receptor 6 (Homo sapiens) (UniProt P50406); experiment: Displacement of [3H]LSD from human serotonin 5-HT6 receptor expressed in HEK cells at 10 uM after 90 mins by microbeta counting analysis; format: cell-based; settings: HEK293; in short: as §1
Chain of 5-hydroxytryptamine receptor 6 (Homo sapiens) (P50406 whole entry): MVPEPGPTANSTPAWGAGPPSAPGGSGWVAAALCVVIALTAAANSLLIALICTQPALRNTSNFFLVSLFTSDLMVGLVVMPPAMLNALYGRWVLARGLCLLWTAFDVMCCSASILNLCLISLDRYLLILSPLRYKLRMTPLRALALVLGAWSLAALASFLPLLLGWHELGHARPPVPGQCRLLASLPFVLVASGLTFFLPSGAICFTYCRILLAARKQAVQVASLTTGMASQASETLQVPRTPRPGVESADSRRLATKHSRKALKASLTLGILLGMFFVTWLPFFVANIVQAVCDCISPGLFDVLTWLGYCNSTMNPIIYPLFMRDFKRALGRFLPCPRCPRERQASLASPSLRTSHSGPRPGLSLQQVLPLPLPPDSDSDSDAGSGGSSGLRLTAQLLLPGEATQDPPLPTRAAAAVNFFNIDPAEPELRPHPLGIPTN

[17] = molecular target: 5-hydroxytryptamine receptor 7 (Homo sapiens) (UniProt P34969); experiment: Displacement of [3H]LSD from human serotonin 5-HT7 receptor expressed in HEK cells at 10 uM after 90 mins by microbeta counting analysis; format: cell-based; settings: HEK293; in short: as §1
Chain of 5-hydroxytryptamine receptor 7 (Homo sapiens) (P34969 whole entry): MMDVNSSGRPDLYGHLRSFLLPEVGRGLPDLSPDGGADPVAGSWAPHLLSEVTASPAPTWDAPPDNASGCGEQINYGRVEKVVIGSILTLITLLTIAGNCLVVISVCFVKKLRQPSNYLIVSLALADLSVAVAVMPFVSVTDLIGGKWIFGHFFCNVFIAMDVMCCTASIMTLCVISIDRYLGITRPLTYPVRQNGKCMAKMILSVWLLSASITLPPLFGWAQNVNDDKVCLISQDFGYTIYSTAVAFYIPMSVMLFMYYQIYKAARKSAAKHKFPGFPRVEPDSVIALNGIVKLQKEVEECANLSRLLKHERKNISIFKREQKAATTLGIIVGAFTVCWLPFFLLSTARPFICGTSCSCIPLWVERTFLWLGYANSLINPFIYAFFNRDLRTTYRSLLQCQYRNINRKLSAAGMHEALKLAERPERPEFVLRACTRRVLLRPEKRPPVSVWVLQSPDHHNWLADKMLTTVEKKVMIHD

[18] = molecular target: GABA-A receptor; anion channel (Homo sapiens) (UniProt P14867+P47870+P18507+P28472+P48169+Q99928+Q9UN88+P34903+O00591+O14764+Q8N1C3+P18505+P78334+P47869+P31644+Q16445); experiment: Displacement of [3H]Muscimol from rat GABAA receptor at 10 uM after 90 mins by microbeta counting analysis; format: protein-complex assay; settings: target entry is the homologue from another species; in short: as §1
Rattus norvegicus = species: Rattus norvegicus; experiment: Binding affinity to rat GABAB receptor at 10 uM after 90 mins by microbeta counting analysis; in short: as §1
[19] = molecular target: Histamine H1 receptor (Homo sapiens) (UniProt P35367); experiment: Displacement of [3H]pyrilamine from human H1 histamine receptor expressed in HEK cells at 10 uM after 90 mins by microbeta counting analysis; format: cell-based; settings: HEK293; in short: as §1
Chain of Histamine H1 receptor (Homo sapiens) (P35367 whole entry): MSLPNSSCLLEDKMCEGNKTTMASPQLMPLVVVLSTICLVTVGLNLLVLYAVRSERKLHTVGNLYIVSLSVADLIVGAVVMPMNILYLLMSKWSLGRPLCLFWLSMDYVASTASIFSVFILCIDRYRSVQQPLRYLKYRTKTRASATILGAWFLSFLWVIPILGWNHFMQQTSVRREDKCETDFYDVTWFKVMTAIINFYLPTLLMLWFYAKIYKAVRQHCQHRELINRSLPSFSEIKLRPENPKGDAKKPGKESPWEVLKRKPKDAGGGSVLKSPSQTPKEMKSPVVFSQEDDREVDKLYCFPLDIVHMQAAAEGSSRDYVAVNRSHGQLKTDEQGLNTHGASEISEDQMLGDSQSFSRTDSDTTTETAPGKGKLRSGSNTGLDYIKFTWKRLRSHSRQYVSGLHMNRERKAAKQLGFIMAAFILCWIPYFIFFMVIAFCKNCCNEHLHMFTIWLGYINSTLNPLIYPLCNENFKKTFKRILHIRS

[20] = molecular target: Histamine H2 receptor (Homo sapiens) (UniProt P25021); experiment: Binding affinity to human H2 histamine receptor expressed in HEK cells at 10 uM after 90 mins by microbeta counting analysis; format: cell-based; settings: HEK293; in short: as §1
[21] = molecular target: Histamine H3 receptor (Homo sapiens) (UniProt Q9Y5N1); experiment: Displacement of [3H]alpha-methylhistamine from human H3 histamine receptor expressed in HEK cells at 10 uM after 90 mins by microbeta counting analysis; format: cell-based; settings: HEK293; in short: as §1

Activity [1]: inactive
Activity [2]: inactive
Activity [3]: inactive
Activity [4]: inactive
Activity [5]: inactive
Activity [6]: inactive
Activity [7]: inactive
Activity [8]: inactive
Activity [9]: inactive
Activity [10]: inactive
Activity [11]: inactive
Activity [12]: inactive
Activity [13]: inactive
Activity [14]: inactive
Activity [15]: inactive
Activity [16]: inactive
Activity [17]: inactive
Activity [18]: inactive
Activity (Rattus norvegicus): inactive
Activity [19]: inactive
Activity [20]: inactive
Activity [21]: inactive
SMILES: COC(=O)CCc1cc2cc(C)oc(=O)c2c(O)c1O
Activity (DRG neuron): Active
